In ChEMBL document CHEMBL1125041, “New inhibitors of renin that contain novel phosphostatine Leu-Val replacements” (J Med Chem, 1990):

Experiments:
Renin = target: T1, Renin (Homo sapiens, UniProt P00797); experiment: Inhibition of purified human renal renin at pH 6.
T1 sequence (P00797 whole entry): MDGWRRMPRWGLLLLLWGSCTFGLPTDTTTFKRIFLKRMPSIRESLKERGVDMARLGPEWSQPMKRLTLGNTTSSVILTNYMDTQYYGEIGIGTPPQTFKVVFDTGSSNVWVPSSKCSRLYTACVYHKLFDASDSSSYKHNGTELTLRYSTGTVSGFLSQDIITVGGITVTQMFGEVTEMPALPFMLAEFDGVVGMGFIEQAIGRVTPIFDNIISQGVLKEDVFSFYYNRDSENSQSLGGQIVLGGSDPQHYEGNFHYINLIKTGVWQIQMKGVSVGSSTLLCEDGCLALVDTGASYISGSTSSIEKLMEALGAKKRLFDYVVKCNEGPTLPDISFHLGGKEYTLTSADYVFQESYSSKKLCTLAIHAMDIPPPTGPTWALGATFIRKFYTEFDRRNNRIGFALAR
Procedure, shortened: (§1)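 Purified human renal renin enzyme assay at pH 6.0, following a previously described method. IC50 values were determined. Where IC50 exceeded 10^-6 M, no IC50 was determined and percent inhibition was reported at the stated concentration.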

Cathepsin D (Bos taurus) [1] = target: T2, Cathepsin D (Bos taurus) (UniProt P80209); experiment: Tested for inhibition of Cathepsin D from bovine at a concentration of 10e-5 M
T2 sequence (whole entry): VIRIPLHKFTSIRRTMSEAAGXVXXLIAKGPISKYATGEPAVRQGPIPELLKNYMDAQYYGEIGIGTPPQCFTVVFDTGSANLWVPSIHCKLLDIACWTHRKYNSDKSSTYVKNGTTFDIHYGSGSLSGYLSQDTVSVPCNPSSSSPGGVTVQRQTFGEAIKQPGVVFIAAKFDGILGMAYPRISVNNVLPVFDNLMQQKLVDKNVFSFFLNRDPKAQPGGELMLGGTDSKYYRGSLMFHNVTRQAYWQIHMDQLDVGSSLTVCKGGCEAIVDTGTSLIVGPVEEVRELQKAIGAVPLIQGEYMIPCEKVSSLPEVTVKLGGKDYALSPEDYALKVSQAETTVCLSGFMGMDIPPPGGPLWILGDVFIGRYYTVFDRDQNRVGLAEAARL

Pepsin A (Sus scrofa) [2] = target: Pepsin A (Sus scrofa) (UniProt P00791); experiment: Inhibitory activity against Porcine pepsin at a concentration of 10e-5 M
Cathepsin D (Bos taurus) [3] = target: T2, Cathepsin D (Bos taurus); experiment: Tested for inhibition of Cathepsin D from bovine was determined at 10e-5 M
Pepsin A (Sus scrofa) [4] = target: Pepsin A (Sus scrofa) (UniProt P00791); experiment: In vitro inhibitory activity against porcine pepsin was determined at 10e-5 M
Renin (Homo sapiens) = target: T3, Renin (Homo sapiens) (UniProt P00797); experiment: The compound was tested in vitro for inhibition of purified human renal renin at pH 6 and a concentration of 10e-6 M; procedure, shortened: as §1
T3 sequence (whole entry): T1 sequence (P00797 whole entry)

Pepsin A (Sus scrofa), sequence (P00791 60-385 limits assumed): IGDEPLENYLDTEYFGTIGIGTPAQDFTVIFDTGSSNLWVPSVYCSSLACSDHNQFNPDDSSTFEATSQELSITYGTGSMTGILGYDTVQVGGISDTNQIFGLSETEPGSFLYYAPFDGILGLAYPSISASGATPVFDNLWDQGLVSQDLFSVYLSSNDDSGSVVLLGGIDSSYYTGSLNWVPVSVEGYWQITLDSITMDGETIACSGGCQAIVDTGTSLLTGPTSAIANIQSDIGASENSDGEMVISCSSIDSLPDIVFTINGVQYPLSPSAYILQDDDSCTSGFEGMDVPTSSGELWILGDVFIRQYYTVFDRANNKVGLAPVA

Structure (SMILES)	IC50 (Renin) [µM]	also measured
CC(C)OP(=O)(C[C@H](O)[C@H](CC1CCCCC1)NC(=O)[C@H](Cc1c[nH]cn1)NC(=O)[C@H](Cc1ccccc1)NC(=O)OC(C)(C)C)OC(C)C	1.5	–
COP(=O)(C[C@@H](O)[C@H](Cc1ccccc1)NC(=O)[C@H](Cc1c[nH]cn1)NC(=O)[C@H](Cc1ccccc1)NC(=O)OC(C)(C)C)OC	4	–
COP(=O)(CC(O)[C@H](Cc1ccccc1)NC(=O)[C@H](C)NC(=O)C(Cc1ccccc1)NC(=O)OC(C)(C)C)OC (stereo partly specified)	15	–
COP(=O)(C[C@H](O)[C@H](CC(C)C)NC(=O)[C@H](Cc1c[nH]cn1)NC(=O)[C@H](Cc1ccccc1)NC(=O)OC(C)(C)C)OC	5.1	–
COP(=O)(C[C@H](O)[C@H](Cc1ccccc1)NC(=O)[C@H](Cc1c[nH]cn1)NC(=O)[C@H](Cc1ccccc1)NC(=O)OC(C)(C)C)OC	1.5	–
CC(C)(C)OC(=O)N[C@@H](Cc1ccccc1)C(=O)N[C@@H](Cc1c[nH]cn1)C(=O)N[C@@H](CC1CCCCC1)[C@@H](O)CP(C)(C)=O (stereo in doubt; 24)	–	inhibition (Renin (Homo sapiens)): 49%
CC(C)(C)OC(=O)N[C@@H](Cc1ccccc1)C(=O)N[C@@H](Cc1c[nH]cn1)C(=O)N[C@@H](CC1CCCCC1)[C@@H](O)CP(C)(C)=O (stereo in doubt; 23)	–	inhibition (Renin (Homo sapiens)): 24%

Continued, in another order:

IC50 (Renin) [µM]	Structure (SMILES)	also measured
0.4	CCCCOP(=O)(C[C@H](O)[C@H](CC1CCCCC1)NC(=O)[C@H](Cc1c[nH]cn1)NC(=O)[C@H](Cc1ccccc1)NC(=O)OC(C)(C)C)OCCCC	–
0.072	CCOP(=O)(C[C@H](O)[C@H](CC1CCCCC1)NC(=O)[C@H](Cc1c[nH]cn1)NC(=O)[C@H](Cc1ccccc1)NC(=O)OC(C)(C)C)OCC	inhibition (Cathepsin D (Bos taurus) [1]): 0%; inhibition (Pepsin A (Sus scrofa) [2]): 0%
0.02	COP(=O)(C[C@H](O)[C@H](CC1CCCCC1)NC(=O)[C@H](CC(C)C)NC(=O)[C@H](Cc1ccccc1)NC(=O)OC(C)(C)C)OC	inhibition (Cathepsin D (Bos taurus) [3]): 86%; inhibition (Pepsin A (Sus scrofa) [4]): 21%
0.047	COP(=O)(C[C@H](O)[C@H](CC1CCCCC1)NC(=O)[C@H](Cc1c[nH]cn1)NC(=O)[C@H](Cc1ccccc1)NC(=O)CC(C)(C)C)OC	inhibition (Cathepsin D (Bos taurus) [3]): 6%; inhibition (Pepsin A (Sus scrofa) [4]): 3%
0.039	COP(=O)(C[C@H](O)[C@H](CC1CCCCC1)NC(=O)[C@H](Cc1c[nH]cn1)NC(=O)[C@H](Cc1ccccc1)NC(=O)OC(C)(C)C)OC	–
0.35	COP(=O)(O)C[C@H](O)[C@H](CC1CCCCC1)NC(=O)[C@H](CC(C)C)NC(=O)[C@H](Cc1ccccc1)NC(=O)OC(C)(C)C	–
0.05	CCOC(=O)N[C@@H](Cc1ccccc1)C(=O)N[C@@H](Cc1c[nH]cn1)C(=O)N[C@@H](CC1CCCCC1)[C@@H](O)CP(=O)(OC)OC	inhibition (Cathepsin D (Bos taurus) [3]): 0%; inhibition (Pepsin A (Sus scrofa) [4]): 4%
0.08	CC(C)(C)OC(=O)N[C@@H](Cc1ccccc1)C(=O)N[C@@H](Cc1c[nH]cn1)C(=O)N[C@@H](CC1CCCCC1)[C@@H](O)CP1(=O)OCCCO1	inhibition (Cathepsin D (Bos taurus) [3]): 0%; inhibition (Pepsin A (Sus scrofa) [4]): 2%
0.09	COP(=O)(C[C@@H](O)[C@H](CC1CCCCC1)NC(=O)[C@H](Cc1c[nH]cn1)NC(=O)[C@H](Cc1ccccc1)NC(=O)OC(C)(C)C)OC	–
